Measured values reported in ChEMBL document CHEMBL1123181 (J Med Chem, 1986).
Each block holds one compound with its values, some of them ahead of it.

Legend:
Rattus norvegicus [1] = experiment: Maximum percent change in mean arterial pressure by the compound over control after ip administration at 100 mg/kg dosage; 9-14; details: route intraperitoneal
[2] = target: Angiotensin-converting enzyme (Rattus norvegicus) (UniProt P47820); experiment: Percentage inactivation of the angiotensin I induced vasopressor response in normotensive conscious rats after po administration at dose 0.15 mg/kg
Angiotensin-converting enzyme (Rattus norvegicus), sequence (P47820 whole entry, looked up): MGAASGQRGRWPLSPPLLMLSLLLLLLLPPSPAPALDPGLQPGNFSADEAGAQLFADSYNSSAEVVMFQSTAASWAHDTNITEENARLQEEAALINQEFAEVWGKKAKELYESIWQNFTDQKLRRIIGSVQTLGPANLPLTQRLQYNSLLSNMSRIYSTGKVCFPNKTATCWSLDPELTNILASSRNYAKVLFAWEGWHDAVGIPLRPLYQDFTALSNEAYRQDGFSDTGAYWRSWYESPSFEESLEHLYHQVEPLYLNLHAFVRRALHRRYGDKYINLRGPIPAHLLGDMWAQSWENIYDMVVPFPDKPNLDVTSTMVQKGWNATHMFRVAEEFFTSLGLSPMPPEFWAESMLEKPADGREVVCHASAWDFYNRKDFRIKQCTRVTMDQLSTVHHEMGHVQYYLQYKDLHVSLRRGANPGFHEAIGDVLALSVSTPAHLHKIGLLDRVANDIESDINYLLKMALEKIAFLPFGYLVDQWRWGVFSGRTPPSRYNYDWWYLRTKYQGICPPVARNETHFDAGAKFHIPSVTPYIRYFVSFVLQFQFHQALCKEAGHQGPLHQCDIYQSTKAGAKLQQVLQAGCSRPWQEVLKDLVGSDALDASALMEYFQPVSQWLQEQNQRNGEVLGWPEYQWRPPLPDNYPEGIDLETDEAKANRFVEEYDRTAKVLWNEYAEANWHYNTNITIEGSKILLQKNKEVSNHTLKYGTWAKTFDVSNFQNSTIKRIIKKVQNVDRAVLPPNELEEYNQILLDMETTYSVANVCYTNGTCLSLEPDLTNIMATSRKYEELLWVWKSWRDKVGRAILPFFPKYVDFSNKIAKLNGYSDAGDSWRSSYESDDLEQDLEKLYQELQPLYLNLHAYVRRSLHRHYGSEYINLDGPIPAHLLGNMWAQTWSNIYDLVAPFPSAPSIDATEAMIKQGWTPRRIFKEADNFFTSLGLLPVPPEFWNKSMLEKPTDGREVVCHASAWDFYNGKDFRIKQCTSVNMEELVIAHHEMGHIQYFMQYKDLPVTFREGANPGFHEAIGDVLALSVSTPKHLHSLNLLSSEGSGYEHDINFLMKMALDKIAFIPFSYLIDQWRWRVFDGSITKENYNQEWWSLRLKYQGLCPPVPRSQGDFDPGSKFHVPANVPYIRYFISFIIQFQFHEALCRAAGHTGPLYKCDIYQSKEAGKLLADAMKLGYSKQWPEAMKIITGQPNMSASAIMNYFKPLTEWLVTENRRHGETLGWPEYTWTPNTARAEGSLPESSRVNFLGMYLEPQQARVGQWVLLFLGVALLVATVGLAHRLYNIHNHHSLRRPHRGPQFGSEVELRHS

[3] = target: Angiotensin-converting enzyme (Rattus norvegicus) (UniProt P47820); experiment: The time to 50% recovery of the angiotensin I response was measured after po administration at 0.15 mg/kg; 10-20
[4] = target: T1, Angiotensin-converting enzyme (Oryctolagus cuniculus, UniProt P12822); experiment: In vitro inhibition of Angiotensin I converting enzyme activity at pH 8.5 in rabbit lung; assay type: tissue-based; details: read-out: I50
T1 sequence (P12822 whole entry): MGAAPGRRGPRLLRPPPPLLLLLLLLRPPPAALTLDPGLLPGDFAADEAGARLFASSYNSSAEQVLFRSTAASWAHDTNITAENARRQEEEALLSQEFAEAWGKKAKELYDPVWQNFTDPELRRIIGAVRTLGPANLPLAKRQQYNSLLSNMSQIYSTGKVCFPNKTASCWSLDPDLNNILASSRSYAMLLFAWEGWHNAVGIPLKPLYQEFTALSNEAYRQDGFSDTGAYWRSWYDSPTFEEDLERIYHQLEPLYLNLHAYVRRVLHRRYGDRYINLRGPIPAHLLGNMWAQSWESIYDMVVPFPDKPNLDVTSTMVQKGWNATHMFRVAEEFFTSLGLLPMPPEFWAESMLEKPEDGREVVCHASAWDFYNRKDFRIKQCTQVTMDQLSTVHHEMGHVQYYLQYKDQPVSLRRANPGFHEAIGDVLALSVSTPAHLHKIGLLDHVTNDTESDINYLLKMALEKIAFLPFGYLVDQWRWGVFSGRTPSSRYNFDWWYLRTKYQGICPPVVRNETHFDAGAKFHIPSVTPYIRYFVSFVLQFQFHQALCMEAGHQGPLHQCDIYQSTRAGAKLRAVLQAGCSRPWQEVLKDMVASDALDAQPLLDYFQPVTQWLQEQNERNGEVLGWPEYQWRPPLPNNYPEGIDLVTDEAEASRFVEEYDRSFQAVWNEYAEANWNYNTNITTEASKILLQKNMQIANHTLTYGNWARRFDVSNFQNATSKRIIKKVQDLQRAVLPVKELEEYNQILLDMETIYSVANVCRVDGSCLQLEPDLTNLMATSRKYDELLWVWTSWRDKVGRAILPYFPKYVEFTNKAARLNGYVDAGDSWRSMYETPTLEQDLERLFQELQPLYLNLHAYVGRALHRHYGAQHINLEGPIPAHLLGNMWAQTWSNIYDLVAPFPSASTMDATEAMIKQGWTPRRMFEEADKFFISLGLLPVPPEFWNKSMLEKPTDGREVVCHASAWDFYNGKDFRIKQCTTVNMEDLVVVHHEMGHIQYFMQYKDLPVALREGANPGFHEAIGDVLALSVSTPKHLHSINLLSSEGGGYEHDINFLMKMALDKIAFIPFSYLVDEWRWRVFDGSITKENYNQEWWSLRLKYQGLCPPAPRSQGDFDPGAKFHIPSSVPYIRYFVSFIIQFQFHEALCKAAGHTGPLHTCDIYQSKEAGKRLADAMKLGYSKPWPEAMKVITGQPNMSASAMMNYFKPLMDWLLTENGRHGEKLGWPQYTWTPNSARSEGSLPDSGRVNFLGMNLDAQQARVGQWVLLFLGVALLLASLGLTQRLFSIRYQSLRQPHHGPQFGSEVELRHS

[5] = target: T1, Angiotensin-converting enzyme; experiment: In vitro inhibition of Angiotensin I converting enzyme activity in rabbit lung; assay type: tissue-based; details: read-out: I50
Rattus norvegicus [6] = experiment: Time taken by the compound to change arterial pressure outside the control area at a dose of 100 mg/kg, po; 2-12.5; assay type: functional, Artery
How it was run: (§1)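 Spontaneously hypertensive rats kept on a sodium-deficient diet, single oral dose, arterial pressure and heart rate monitored. Duration is the time pressure lies outside a control area, defined as the means (±2 standard deviations) of arterial pressure and heart rate readings from 45 control rats. Range given across animals.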

Rattus norvegicus [7] = experiment: Maximum percent change in mean arterial pressure by the compound over control after po administration at 100 mg/kg dosage; -(15-27); assay type: functional, Artery
How it was run: (§2)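 Spontaneously hypertensive rats kept on a sodium-deficient diet received the agent orally. Value = maximum % change in mean arterial pressure over control. Duration = time outside a control area, defined as the means ±2 SD of arterial pressure and heart rate readings from 45 control rats.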

[8] = target: Angiotensin-converting enzyme (Rattus norvegicus) (UniProt P47820); experiment: Percentage inactivation of the angiotensin I induced vasopressor response in normotensive conscious rats after po administration at dose 0.15 mg/kg; 65-69
Rattus norvegicus [9] = experiment: The time to 50% recovery of the angiotensin I response was measured after po administration at 0.15 mg/kg; 10-50
Rattus norvegicus [10] = experiment: Maximum percent change in mean arterial pressure by the compound over control after po administration at 100 mg/kg dosage; -(-27-45); assay type: functional, Artery
How it was run: as §2

[11] = target: Angiotensin-converting enzyme (Rattus norvegicus) (UniProt P47820); experiment: The time to 50% recovery of the angiotensin I response was measured after po administration at 0.3 mg/kg; 10-30
[12] = target: Angiotensin-converting enzyme (Rattus norvegicus) (UniProt P47820); experiment: Percentage inactivation of the angiotensin I induced vasopressor response in normotensive conscious rats after po administration at dose 0.3 mg/kg; 45-50
Rattus norvegicus [13] = experiment: Time taken by the compound to change arterial pressure outside the control area at a dose of 100 mg/kg, po; 15->24; assay type: functional, Artery
How it was run: as §1

[14] = target: T1, Angiotensin-converting enzyme; experiment: Compound was tested in vitro for inhibition of activity of rabbit lung Angiotensin I converting enzyme at pH 8.5; 0.14-10; details: read-out: I50
[15] = target: Angiotensin-converting enzyme (Rattus norvegicus) (UniProt P47820); experiment: Percentage inactivation of the angiotensin I induced vasopressor response in normotensive conscious rats after po administration at dose 1.5 mg/kg; 71-81
Rattus norvegicus [16] = experiment: Time taken by the compound to change arterial pressure outside the control area at a dose of 50 mg/kg, po; 3-19.5; assay type: functional, Artery
How it was run: as §1

Rattus norvegicus [17] = experiment: Maximum percent change in mean arterial pressure by the compound over control after po administration at 50 mg/kg dosage; -(31-34); assay type: functional, Artery
How it was run: as §2

[18] = target: Angiotensin-converting enzyme (Rattus norvegicus) (UniProt P47820); experiment: The time to 50% recovery of the angiotensin I response was measured after po administration at 1.5 mg/kg; 70-90
[19] = target: Angiotensin-converting enzyme (Rattus norvegicus) (UniProt P47820); experiment: The time to 50% recovery of the angiotensin I response was measured after po administration at 0.8 mg/kg; 35-50
[20] = target: Angiotensin-converting enzyme (Rattus norvegicus) (UniProt P47820); experiment: Percentage inactivation of the angiotensin I induced vasopressor response in normotensive conscious rats after po administration at dose 0.80 mg/kg; 50-55
Rattus norvegicus [21] = experiment: Maximum percent change in mean arterial pressure by the compound over control after po administration at 100 mg/kg dosage; -(-32-40); assay type: functional, Artery
How it was run: as §2

Rattus norvegicus [22] = experiment: Time taken by the compound to change arterial pressure outside the control area at a dose of 100 mg/kg, po; assay type: functional, Artery
How it was run: as §1

Rattus norvegicus [23] = experiment: Maximum percent change in mean arterial pressure by the compound over control after po administration at 100 mg/kg dosage; -(17-29); assay type: functional, Artery
How it was run: as §2

Rattus norvegicus [24] = experiment: Time taken by the compound to change arterial pressure outside the control area at a dose of 100 mg/kg, po; 5.5-15; assay type: functional, Artery
How it was run: as §1

[25] = target: Angiotensin-converting enzyme (Rattus norvegicus) (UniProt P47820); experiment: The time to 50% recovery of the angiotensin I response was measured after po administration at 0.6 mg/kg; 40-50
[26] = target: Angiotensin-converting enzyme (Rattus norvegicus) (UniProt P47820); experiment: Percentage inactivation of the angiotensin I induced vasopressor response in normotensive conscious rats after po administration at dose 0.60 mg/kg; 50-55
Rattus norvegicus [27] = experiment: Maximum percent change in mean arterial pressure by the compound over control after po administration at 100 mg/kg dosage; assay type: functional, Artery
How it was run: as §2

[28] = target: Angiotensin-converting enzyme (Rattus norvegicus) (UniProt P47820); experiment: The time to 50% recovery of the angiotensin I response was measured after po administration at 0.15 mg/kg; 10-40
[29] = target: Angiotensin-converting enzyme (Rattus norvegicus) (UniProt P47820); experiment: Percentage inactivation of the angiotensin I induced vasopressor response in normotensive conscious rats after po administration at dose 0.15 mg/kg; 55-76

SMILES: C[C@@H]1CSC(=O)[C@@H]2Cc3ccccc3CN2C1=O
- MAP (Rattus norvegicus [10]): -27%
- Duration [11]: 10 min
- inhibition [12]: 45%
- IC50 [5]: 12 nM
- Duration (Rattus norvegicus [13]): 900 min

SMILES: CC1SC(=O)C2CSCN2C1=O (configuration not stated)
- IC50 [14]: 140 nM
- IC50 [5]: 380 nM

SMILES: O=C1CN(C2CCCC2)C(=O)c2cccc(Cl)c2S1
- MAP (Rattus norvegicus [23]): -17%
- Duration (Rattus norvegicus [24]): 5.5 h
- Duration [25]: 40 min
- IC50 [4]: 280 nM
- IC50 [5]: 210 nM
- inhibition [26]: 50%

SMILES: Cc1ccc(N2CC(=O)SCC(C)C2=O)cc1 (configuration not stated)
- MAP (Rattus norvegicus [27]): -37%
- Duration [28]: 10 min
- IC50 [4]: 5 nM
- IC50 [5]: 21 nM
- Duration (Rattus norvegicus [22]): > 24 h
- inhibition [29]: 55%

More lines, in order of falling IC50 [5], values ahead:

- inhibition [2]: 5%
- Duration [3]: 10 min
- IC50 [4]: 4800 nM
- IC50 [5]: 4500 nM
SMILES: O=C1CN(C2CCCC2)C(=O)c2ccccc2S1
- MAP (Rattus norvegicus [1]): 9%

- Duration [19]: 35 min
- inhibition [20]: 50%
- IC50 [4]: 380 nM
- IC50 [5]: 400 nM
SMILES: COc1cccc2c1SC(=O)CN(C1CCCC1)C2=O
- MAP (Rattus norvegicus [21]): -32%
- Duration (Rattus norvegicus [22]): >24 h

- inhibition [15]: 71%
- IC50 [4]: 26 nM
- Duration [18]: 70 min
- IC50 [5]: 85 nM
SMILES: Cc1ccc(N2CC(=O)SC(C)C2=O)cc1 (configuration not stated)
- Duration (Rattus norvegicus [16]): 3 h
- MAP (Rattus norvegicus [17]): -31%

- inhibition [8]: 65%
- Duration (Rattus norvegicus [9]): 10 min
- IC50 [4]: 18 nM
- IC50 [5]: 13 nM
SMILES: CC1CSC(=O)CN(C2CCCC2)C1=O (configuration not stated)
- Duration (Rattus norvegicus [6]): 2 h
- MAP (Rattus norvegicus [7]): -15%
